From PubChem
ATG4B inh: ATG4B protease inhibitors, primary screen, biochemical, fluorescence, uHTS | ATG4B cleavage of LC3-PLA2, NBD-HPC fluorescence, 1 h | inhibition, % at 8.33 µM | 340,000 compounds, 0.51% hits | AID 504462, 2011; in the data active means inhibition above about 40%
MBD2 DNA inh: inhibitors of MBD2 binding to methylated DNA, primary screen, biochemical, TR-FRET, DNA-binding domain, human. Methyl-CpG-binding domain protein 2 (Homo sapiens), Q9UBB5. MBD2 binding to methylated oligonucleotide. inhibition, % at 4.4 µM. 370,000 compounds, 0.31% hits; in the data active means inhibition above about 13%
Target sequence (Q9UBB5 whole entry, looked up, the tested form may be a part): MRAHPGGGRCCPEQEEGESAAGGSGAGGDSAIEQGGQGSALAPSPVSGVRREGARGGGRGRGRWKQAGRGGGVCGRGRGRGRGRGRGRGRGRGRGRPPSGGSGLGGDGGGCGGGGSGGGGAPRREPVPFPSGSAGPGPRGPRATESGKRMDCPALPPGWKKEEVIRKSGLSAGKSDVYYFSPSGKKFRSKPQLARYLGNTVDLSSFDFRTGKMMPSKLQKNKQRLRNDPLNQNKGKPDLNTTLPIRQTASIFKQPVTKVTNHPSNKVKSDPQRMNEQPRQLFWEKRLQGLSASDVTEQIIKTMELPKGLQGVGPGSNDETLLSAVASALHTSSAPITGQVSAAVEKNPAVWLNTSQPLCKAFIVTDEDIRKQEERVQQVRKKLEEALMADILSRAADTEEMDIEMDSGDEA
rCAG RNA binder: binders of r(CAG) RNA repeats, primary screen, biochemical, fluorescence; r(CAG) RNA repeat, TO-PRO-1 dye displacement fluorescence; inhibition, % at 3 µM; 370,000 compounds, 1.3% hits; AID 651821, 2012;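 active means inhibition above the plate cutoff, the mean of all test compounds on that plate plus 3 SD, cut at about 35% in these data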;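 further: 0% = DMSO alone and 100% = 100 µM mitoxantrone as full dye displacement; higher means more dye released from RNA so lower well fluorescence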
LEDGF integ inh: blockers of LEDGF/p75-dependent integrase strand transfer – biochemical, TR-FRET, high throughput, primary screen. TR-FRET IN-LEDGF/p75 DNA integration, Eu/Cy5. 370,000 compounds, 0.64% hits. inhibition, % at 3.7 µM. HIV-1 integrase (with human LEDGF/p75);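 active means inhibition above the screen-wide mean plus 3 SD, cut at about 13% in these data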;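 further: signal is the Cy5 over europium emission ratio at 671 and 618 nm; 0% = plate median of compound wells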
UHRF1 MBD2 ctr: UHRF1 methylated DNA binding inhibitors, primary screen, counter-screen for MBD2 inhibitor project, biochemical, TR-FRET, human UHRF1, single concentration. E3 ubiquitin-protein ligase UHRF1 (Homo sapiens), Q96T88. UHRF1 binding to methylated oligo. 370,000 compounds, 0.75% hits. inhibition, % at 4.4 µM; in the data active means inhibition above about 21%;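 further: UHRF1 SRA domain binding a hemimethylated CpG hairpin DNA probe; 0% = median of test compound wells and 100% = reference inhibitor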
CSN inh: inhibitors of CSN-mediated cullin deneddylation, primary screen, biochemical, fluorescence polarization, uHTS; Purified CSN, SCF-Nedd8-OG deneddylation; inhibition, % at 12.5 µM; 360,000 compounds, 0.38% hits; AID 651999, 2013;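 active means pattern-corrected inhibition above about 35%, with an unprinted fluorescence ratio check between 0.5 and 1.5, limit read from the data, passing the limit was not always enough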;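 further: 0% = enzyme with substrate and 100% = substrate without enzyme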
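Assay system: Purified human Csn5 enzyme expressed in HEK293T cells | Amount: Enzyme 0.24 nM | Measured by: Fluorescence polarization readout | Medium: Tris/NaCl/DTT buffer, pH 7.5 | Compound dosing: One concentration, 12.5 µM, 0.25% DMSO | Times: 90 min incubation of compound, enzyme and substrate at room temperature | Control set: no-enzyme wells high, enzyme-with-substrate wells low | Read-out: % inhibition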
Starred values were filed as active, the others as inactive. Rows were chosen to be rich in hits. Some 3.1% of all compounds tested hit in one or more screens of this group.

Screening O=c1c2ccccc2n(Cc2ccno2)n1[C@@H](Cc1ccccc1)Cn1cc(-c2ccc(-c3ccccc3)cc2)nn1 returned MBD2 DNA inh 3, rCAG RNA binder 10, LEDGF integ inh 5 and UHRF1 MBD2 ctr 6.
For COc1cccc(N2CCN(C(=O)CCn3nnc4ccccc43)CC2)c1 the results were MBD2 DNA inh -2, rCAG RNA binder 0, LEDGF integ inh 4 and UHRF1 MBD2 ctr 1.
Screening Cc1cc(=O)[nH]c(SCc2ccccc2)n1 returned ATG4B inh 4, MBD2 DNA inh 7, rCAG RNA binder -5, LEDGF integ inh -1, UHRF1 MBD2 ctr 3 and CSN inh -1.
`CC(C)(N[C@@H](Cc1ccccc1)C(=O)NCCc1c[nH]c2ccccc12)C(=O)NC1CCCCC1` gave MBD2 DNA inh -2, LEDGF integ inh -1 and UHRF1 MBD2 ctr 1.
Screening COc1ccc(CCN2C(=O)COc3ccccc3C2C(=O)NCc2ccccc2)cc1OC (stereo unspecified) returned MBD2 DNA inh 2, rCAG RNA binder 1, LEDGF integ inh 1, UHRF1 MBD2 ctr 23* and CSN inh -4.
`COc1ccc(C(=O)Nc2ccc(-c3nnn(CC(=O)N4CCN(C(=O)c5ccco5)CC4)n3)cc2)cc1` gave ATG4B inh 0, MBD2 DNA inh 4, rCAG RNA binder 10, LEDGF integ inh 1, UHRF1 MBD2 ctr 1 and CSN inh 80*.
COC(=O)c1sc(S(=O)(=O)N2CCC(C)CC2)c(C(=O)OC)c1C was read as ATG4B inh 0, MBD2 DNA inh -3, rCAG RNA binder -5, LEDGF integ inh -4, UHRF1 MBD2 ctr 24* and CSN inh 1.
Screening CCOc1cc(C(=O)Nc2ccc3c(c2)OCO3)ccc1OC(F)F returned ATG4B inh 1, MBD2 DNA inh 9, rCAG RNA binder -4, LEDGF integ inh 5, UHRF1 MBD2 ctr 23* and CSN inh 4.
Cc1ccc(C(=O)NC2CCCCN(Cc3cccc(F)c3)C2=O)cc1 (stereo unspecified) was read as MBD2 DNA inh 3, rCAG RNA binder -1, LEDGF integ inh 6 and UHRF1 MBD2 ctr 2.
Screening CC(C)=CCC[C@@]1(C(=O)O)[C@H]2CC=C(CO)[C@@H]1CC/C(C)=C/CC/C(C)=C/C2 returned MBD2 DNA inh 6, rCAG RNA binder 6, LEDGF integ inh 0 and UHRF1 MBD2 ctr 1.
CC1Cc2ccccc2N1S(=O)(=O)c1cccs1 (stereo unspecified) was read as ATG4B inh 3, MBD2 DNA inh 1, rCAG RNA binder -1, LEDGF integ inh -3, UHRF1 MBD2 ctr 1 and CSN inh 57*.
For CCn1c(/C=C/c2c[nH]c3ccccc23)nc2ccccc2c1=O the results were ATG4B inh 23, MBD2 DNA inh 3, rCAG RNA binder 5, LEDGF integ inh 3, UHRF1 MBD2 ctr -2 and CSN inh 3.
`CCCCCCCCNS(=O)(=O)CC1NCc2ccc(C)cc21` (stereo unspecified) gave MBD2 DNA inh -7, rCAG RNA binder 5, LEDGF integ inh 4 and UHRF1 MBD2 ctr -6.
`Cc1c(Cc2ccccc2)sc(/N=C/c2c(O)ccc3ccccc23)c1C(N)=O` gave ATG4B inh 52* and CSN inh 87.
